AHR act – human AHR activation. hit rate 2.5% among 320,000. activation, % at 5 µM. AHR-responsive luciferase reporter cells, luminescence. P35869. AID 2796; in the data active = activation above about 47%
HTR2A ag – mouse HTR2A agonism via beta-arrestin recruitment; P35363; CHO-K1 mHTR2A beta-arrestin complementation, luminescence; percent of 30 µM serotonin response; activation, % at 7.6 µM; hit rate 0.66% among 360,000;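 active = activation above a run cutoff, the mean activation of all tested compounds plus 3 SD, cut at about 14% in these data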
FXN GAA850 act – increases GAA850 frataxin promoter reporter activity; hit rate 0.56% among 360,000; AID 540364; activation, % at 6 µM; HEK293 lucGAA850 FXN promoter luciferase reporter, 24 h; percent of 10 µM SAHA response;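 active = activation above the average of all compounds screened plus 3 SD, cutoff fixed separately per campaign, cut at about 7.5% in these data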
MC4R ag barr – agonists of human melanocortin 4 receptor (MC4R) beta-arrestin. P32245. U2OS MC4R beta-arrestin complementation, luminescence; percent of melanotan II response, DMSO zero. activation, % at 8.9 µM. hit rate 0.98% among 360,000. AID 540308;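 active = activation above a per-plate cutoff, the mean activation of sample wells on that plate plus 3 SD, cut at about 8% in these data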
MC4R antagonist – antagonists of human melanocortin 4 receptor (MC4R); MC4R-expressing cells, MTII-stimulated cAMP, LANCE TR-FRET; inhibition, % at 6.5 µM; hit rate 0.48% among 360,000; AID 540295;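 active = inhibition above its plate's cutoff, the mean of tested wells on that plate plus 3 SD, cut at about 29% in these data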
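System: U2OS-MC4R stable cell line; Technique: Eu-cAMP/anti-cAMP TR-FRET, emission 671 nm; Repeats: single well per compound; Also added: Melanotan II; Dosing: one concentration, 6.5 µM nominal; Schedule: 30-min compound, 1-h challenge, 1-h detection, room temperature.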
AHR act cf – human AHR activation, confirmation. shares compounds with AHR act. human cells, AHR-responsive luciferase reporter, luminescence. activation, % at 9 µM. hit rate 87% among 2,300. AID 2845; in the data active = activation above about 49%;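 note: HepG2 hepatoma cells carrying a DRE-driven firefly luciferase reporter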
PXR counter – counter-screen for AHR activators: human PXR activators. shares compounds with AHR act. cell-based PXR reporter, luciferase luminescence. activation, % at 11.6 µM. hit rate 88% among 2,300. AID 434939; in the data active = activation above about 11%;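 note: human hepatoma DPX-2 cells expressing full-length human PXR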
Target sequence (O75469 whole entry, looked up): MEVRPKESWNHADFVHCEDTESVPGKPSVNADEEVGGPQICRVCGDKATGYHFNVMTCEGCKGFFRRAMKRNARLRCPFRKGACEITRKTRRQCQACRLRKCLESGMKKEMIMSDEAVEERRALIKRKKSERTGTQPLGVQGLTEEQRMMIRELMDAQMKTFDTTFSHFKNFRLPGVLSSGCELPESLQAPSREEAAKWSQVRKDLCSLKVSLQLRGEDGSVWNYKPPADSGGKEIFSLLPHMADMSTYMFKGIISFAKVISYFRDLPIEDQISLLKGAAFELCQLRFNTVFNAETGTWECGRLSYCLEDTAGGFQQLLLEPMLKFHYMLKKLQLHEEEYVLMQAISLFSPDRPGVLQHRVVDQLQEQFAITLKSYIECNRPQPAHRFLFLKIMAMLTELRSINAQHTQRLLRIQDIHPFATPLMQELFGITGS
Numbers stand for hits; . = inactive; / = no result given. Hits are enriched below; roughly 4.7% of the tested compounds scored in any of these assays.

SMILES	AHR act	HTR2A ag	FXN GAA850 act	MC4R ag barr	MC4R antagonist	AHR act cf	PXR counter
COc1ccc([C@@H]2C[C@H]3[C@@H](CN2S(=O)(=O)c2ccccc2)C(=O)C[C@@H](c2ccccc2)N3S(=O)(=O)c2ccc(C)cc2)cc1	/	.	.	.	.	/	/
COc1ccc(CCNC(=O)CC2Oc3ccc(Cl)cc3NC2=O)cc1OC (stereo not given)	98	.	.	.	.	.	46
O=C(Nc1cccc(-c2cn3c(n2)SCC3)c1)c1ccc2ccccc2n1	93.7	.	.	.	.	54.2	39.0
COc1cccc(-c2csc(N3CCN(CC(=O)NNC(=O)c4ccco4)CC3)n2)c1	.	.	.	.	.	/	/
CCOC(=O)C1(C)CCCN1C(=O)c1ccc(C(F)(F)F)nc1C (stereo not given)	/	.	.	.	.	/	/
C=C(C)C1CC=C(C)/C(=N/NC(=O)CCC(=O)Nc2ccccc2Cl)C1 (stereo not given)	.	.	.	.	.	/	/
CCN(CC(=O)Nc1cc(Cl)ccc1C)C(=O)CCS(=O)(=O)c1ccc(C)cc1	.	.	.	.	.	/	/
O=C(Nc1ccc(F)cc1)c1oc2ccccc2c1NC(=O)C1CCCC1	91.1	.	.	.	.	135.8	36.5
NNC(=O)c1ccccc1-n1cccc1	121	.	.	.	.	.	.
COc1ccc(-c2nn(C)c3sc(C(=O)NCc4ccco4)cc23)cc1OC	134	.	.	.	.	112	35
CCC(C)n1nnc2c(=O)oc3ccccc3c21 (stereo not given)	.	.	.	.	.	/	/
C#Cc1ccc(NC(=O)C2(C)CCN2C(=O)Cc2ccc(C(C)C)cc2)cc1 (stereo not given)	/	.	.	.	.	/	/
O=C(C[n+]1cc(Br)cc2ccccc21)c1ccc(Br)cc1	100.8	.	.	.	.	112.1	30.5
Cn1nccc1C(=O)Oc1ccc(/C=N/NC(=O)c2ccccc2O)cc1	93	.	.	.	.	.	.
N#CCc1nc2ccccc2c(=O)[nH]1	.	.	.	.	.	/	/
COc1ccc(C(=O)N/C(=C\c2cn(C)c3ccccc23)C(=O)OCC(C)C)cc1	90	.	.	.	.	60	137
O=C1[C@H]2[C@@H](c3ccc(Cl)cc3)N3C(=O)N(c4cccc(Br)c4)C(=O)[C@@]3(Cc3ccc(Cl)cc3)[C@H]2C(=O)N1C1CCCCC1	.	.	.	.	.	/	/
CN(CC(=O)Nc1cc(Cl)ccc1-n1cncn1)Cc1ccccc1N1CCOCC1	/	.	.	.	.	/	/
Cc1ccc(N/N=C(\C#N)C(=N)N2CCOCC2)cc1	122.7	.	.	.	.	115.3	16.5
O=C(Cc1ccccc1)Nc1nc2ccccc2[nH]1	.	.	.	.	.	/	/
CC(=O)N1CCN(S(=O)(=O)c2ccccc2)C1c1ccccc1 (stereo not given)	102	.	.	.	.	.	63
O=C(C=Cc1ccccn1)c1ccccc1	/	.	.	.	.	/	/
CCOC(=O)c1c(N/N=C/c2ccncc2)n[nH]c1C	97	.	.	.	.	66	15
O=c1c2ccccc2ncn1-c1ccc(Cl)cc1	112	.	.	.	.	115	.
O=C(Nc1ccc(Cl)cc1)c1ccc(Br)cc1F	96.9	.	.	.	.	130.5	64.8
SMILES	AHR act	HTR2A ag	FXN GAA850 act	MC4R ag barr	MC4R antagonist	AHR act cf	PXR counter
O=C(NCc1cccnc1)c1cc(C2CCCCN2C(=O)OCCF)on1 (stereo not given)	/	.	.	.	.	/	/
CCN1CCN(C(=O)c2ccc(COc3cccc(Cl)c3)o2)CC1	.	.	.	.	.	/	/
CCOC(=O)CNC(=O)C1(NC(=O)CNC(=O)OCc2ccccc2)CCCC1	/	.	.	.	.	/	/
CN(C)C(=O)c1cccc(-c2cccc(-c3nc(C(=O)NCc4ccccc4)cc4c3[C@@H](CCO)N(S(=O)C(C)(C)C)C4)c2)c1 (stereo not given in full)	/	.	/	/	/	/	/
CCc1nnc(NC(=O)c2sc3nc4c(cc3c2N)CCCCC4)s1	124	.	.	.	.	.	36
COc1ccc2[nH]c(=O)c(-c3noc(-c4ccccc4)n3)cc2c1	.	.	.	.	.	/	/
COc1ccc2[nH]cc(CCNC(=O)Cc3ccc(F)cc3)c2c1	.	.	.	.	.	/	/
CC(=O)c1sc(NC(=O)CCS(=O)(=O)c2ccccc2)nc1C	.	.	.	.	.	/	/
COc1ccc(Cc2c(-c3cccc(Br)c3)nc3ccc(Br)cn23)c(C)c1	/	.	/	/	/	/	/
NNC(=O)c1ccc(Cn2cc(Br)cn2)o1	.	.	.	.	.	/	/
Cc1ccc2c(c1)=C(c1sc(N(C)c3ccc(O)cc3)nc1O)C(=O)N=2	.	.	.	.	.	/	/
O=C(CNC1CCCCCC1)Nc1ccc(N2CCCC2)cc1	.	/	/	/	/	/	/
COCC(=O)OC1CCn2c1nc1c2C(=O)C(C)=C(NC(C)=O)C1=O (stereo not given)	/	.	.	.	.	/	/
Cn1nc(C(=O)Nc2ccccc2N2CCCC2)c2ccccc2c1=O	114	.	.	.	.	82	74
CCOc1ccc(-c2cc(C)n3nc(C(N)=O)cc3n2)cc1	79	.	.	.	.	68	/
Cc1cc(C)c2[nH]c(O)c(N=NC(=S)NCC3CCCO3)c2c1 (stereo not given)	124	.	.	.	.	100	114
O=C(Nc1ccc2c(c1)OCO2)c1ccccc1	101	.	.	.	.	52	24
Cc1nn(-c2ccccc2)c(C)c1/C=N/Nc1nc2ccccc2[nH]1	181	.	.	.	.	.	26
O=C(Nc1ccc2c(c1)OCCO2)c1ccccc1	.	.	.	.	.	/	/
CC/C(=N/Nc1ccc(Cl)cc1)c1cnnc(SC)n1	98.0	.	.	.	.	93.6	11.7
Clc1ccccc1-c1nc(-c2cccnc2)no1	105	.	.	.	.	123	14
O=C(COC(=O)c1cncc(Br)c1)NCc1ccc(Cl)cc1	.	.	.	.	.	/	/
CCn1cc(Br)c(C(=O)Nc2ccc(Cl)cc2Cl)n1	81.8	.	.	.	.	126.5	11.3
CCN(CC)C(=O)c1sc2nc(-c3ccccn3)[nH]c(=O)c2c1C	83	.	.	.	.	.	52
O=[N+]([O-])c1nccn1C1C=CC(O)C(CO)O1 (stereo not given)	/	.	/	/	/	/	/
O=C1CCCCC(=O)[C@H](O)C[C@H](COCc2ccccc2)O1	/	.	/	/	/	/	/
COc1ccc(C(=O)c2oc3ccccc3c2NC(C)=O)cc1	172.7	.	.	.	.	148.2	13.9

Assay outcomes from PubChem.
